In the EternaBench riboswitch data:

System: MS2 coat protein
Assay: apparent Kd, MS2 coat protein; higher = weaker binding; RNA-MaP array; theophylline 2 mM where present
Summary of the method: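 Binding was read on Illumina sequencing-chip clusters where stalled E. coli RNA polymerase had transcribed each design. A titration of SNAP-549-labelled MS2 coat protein began at 0.7 or 1.5 nM and doubled to 3 µM, once without ligand and once with constant ligand, in 100 mM Tris-HCl pH 7.5, 80 mM KCl, 4 mM MgCl2, BSA, DTT, yeast tRNA and Tween-20. The apparent Kd is the median of filtered per-cluster binding-curve fits, based on green signal normalised to red-channel RNA signal and control-cluster median Fmax.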

[1] = designed as: OFF switch for theophylline, no ligand
[2] = ligand present: theophylline, designed as: OFF switch for theophylline
[3] = designed as: ON switch for theophylline, no ligand
[4] = ligand present: theophylline, designed as: ON switch for theophylline

Row | Sequence | apparent Kd [1] [nM] | apparent Kd [2] [nM] | apparent Kd [3] [nM] | apparent Kd [4] [nM]
1 | CGGUUUGUGAUGGAUACCAGCAGAGAAAAUGUUUAUCCUAACAUGAGGAUCACCCAUGUAUGCCCUUGGCAGCUGUUGUGGGCUG | 64.8 | 62.1 | – | –
2 | CGUAUCGUAACUGAUACCAGUGUACUGACAUGAGGAUCACCCAUGUUGGGUUUUGUUGUACACCCUUGGCAGCAGAAUCGAUACG | 67 | 103 | – | –
3 | GAAACGUAGGUGGAGCGGUGAAAUGGCGAUACCAGCGUGGAAACACGCCCUUGGCAGCGUUAGAACAUGAGGAUCACCCAUGUUU | 25.2 | 112 | – | –
4 | GAACAUGAGGAUCACCCAUGUGAGAAUGAUACCAGUAGAAGAAGAUGCCCUUGGCAGCGUGCGUGAGGAUCACCCAUGUAGGAGG | 24.2 | 27.9 | – | –
5 | GAGCUGAUGUAGGGUGGAUAUCCUUGAGAUACCAGUACAGAAAUGUACCCUUGGCAGCUCUUCCUUACAUGAGGAUCACCCAUGU | 18.7 | 23.1 | – | –
6 | GAUCCUCGUACGGAUACCAGCGACUAACAUGAGGAUCACCCAUGUGAUAAAGAAAAUAUUUGCCCUUGGCAGCCGAAUAGAUAGU | – | – | 72.7 | 34.9
7 | GAUGAACUAUAUGAUACCAGACAACAUGAGGAUCACCCAUGUGAUAGUCGUCCUCUGCCUGUCCCUUGGCAGCGUAUAGUUUAUC | 40.6 | 102 | – | –
8 | GAUGAACUAUUCGAUACCAGACCACAUGAGGAUCACCCAUGUGUGUUUCGUCCUUAGCCGGUCCCUUGGCAGCGAAUAGUUUAUC | 20.2 | 30.3 | – | –
9 | GAUGAUAUUGCAGAUACCAGACACAUGAGGAUCACCCAUGUCUCUGUGAUGUAGGAUUGUGUCCCUUGGCAGCUGCGAUAUCAUC | 229 | 91.3 | – | –
10 | GCACCAGGUACGGAUACCAGCUGCCACAGUUACAUGAGGAUCACCCAUGUGAUAAAGUGUAGCCCUUGGCAGCUGUACCUGGUGC | – | – | 114 | 14.3
11 | GCACCAGGUACGGAUACCAGCUGCUCGAGAUACAUGAGGAUCACCCAUGUGACCUGGUUUAGCCCUUGGCAGCUGUACCUGGUGC | – | – | 15.8 | 9.98
12 | GGCUGUUGCUCUUUGAAGCGGCAGCGUGAUACCAGAUGUAAGAGCGUCCCUUGGCAGCACGUUUACAUGAGGAUCACCCAUGUCA | – | – | 211 | 72.8
13 | UAAAACAUGAGGAUCACCCAUGUAAAAGAUACCAGAGUGAUGAUCCUCCCUUGGCAGCUUAACGCUGAUUGAUUACAAUCAGCGA | – | – | 93.9 | 180
14 | UAAAACAUGAGGAUCACCCAUGUAAUUGAUACCAGAGUGAUGAUCCUCCCUUGGCAGCAAAACGCUGAUUGAUUACAAUCAGCGA | – | – | 54.3 | 207
15 | UCACAUGAGGAUCACCCAUGUACAGGCGAUACCAGCCGUACAUUGGGCCCUUGGCAGCGCACCGAGACCUUUUAAAGCACUUCGG | – | – | 35.1 | 121
16 | UCAUAUUAGUGAGAUGUAAGGUAUCAUGAUACCAGUAGAUAAUUAUACCCUUGGCAGCAUAACAUGAGGAUCACCCAUGUACAUG | 25.6 | 23.3 | – | –
17 | UCCUCCUCCGCAAGGAGGAGGAGUUGCGAUACCAGCACGGUAACGUGCCCUUGGCAGCGCACAUGAGGAUCACCCAUGUCAUGUU | 17.6 | 22.3 | – | –
18 | UCGCAUUGCUCAGAUACCAGACAUGAGGAUCACCCAUGUACCAAGGUACCCGAAAGGAAUGUCCCUUGGCAGCUGAGCAAUGCGU | 9.82 | 23.6 | – | –
19 | UCGUGUAAAACGGAUACCAGUGAGAAGGAUACAUGAGGAUCACCCAUGUGAGUUGAUCCACACCCUUGGCAGCUGUAUAUAUCUA | – | – | 118 | 706
20 | UGACAUUGCUCAGAUACCAGACAUGAGGAUCACCCAUGUGCCAAAUACGUACAAAUAAAUGUCCCUUGGCAGCUGAGCAAUGUCU | 14.2 | 266 | – | –
21 | UGACGAUACCUGGAUACCAGCGACAUGAGGAUCACCCAUGUAUGAGGAUCAGCCAUGUUAUGCCCUUGGCAGCCACGAAAGUCUU | 45.7 | 171 | – | –
22 | UGGCAGCACCUCAUGUGCUGCCAAGGUGAUACCAGCAUCGAAAGAUGCCCUUGGCAGCACCAACAUGAGGAUCACCCAUGUAAUA | – | – | 165 | 152
23 | UGUAACAUGAGGAUCACCCAUGUGAGUGAUACCAGACUAGUGUUGGUCCCUUGGCAGCACGCUGGACGAAUGUGUAGUCUAUGCG | – | – | 78.3 | 83.7
24 | UUAGAUAUGACAGAUACCAGCGUGUUGUUGAACAUGAGGAUCACCCAUGUAGUGAUCGAGCGCCCUUGGCAGCUGGUGUGUUUGG | – | – | 161 | 181
25 | UUAUCUAUAUUCGAUACCAGUACCCUGGCCGCAAAUCCUAACAUGAGGAUCACCCAUGUGUACCCUUGGCAGCGGGUAUGGGUUU | 23.2 | 88.8 | – | –
26 | UUGCAUAUCUUGGAUACCAGCACAUGAGGAUCACCCAUGUCCGCGGGAUAGCUCCAGAUGUGCCCUUGGCAGCCACAUGCACUUG | 10.2 | 26.4 | – | –
